This is a sample that favours compounds with a hit; in the whole collection about 2.5% have one here.
MsrA act – bovine MsrA enzyme activators, primary screen, biochemical, absorbance, HTS; Methionine sulfoxide reductase A (Bos taurus); purified bovine MsrA, absorbance read-out; activation, % at 10.6 µM; 360,000 compounds, 0.3% hits; in the data active = activation above about 7.5%;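 note: 0% = vehicle and 100% = reference activator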
NR2E3 ag-1 – inhibitors of NR2E3-RetCOR corepressor binding, primary screen, NR2E3 agonist project, biochemical, TR-FRET, GST-NR2E3, biotin-RetCOR | 1536-well | inhibition of corepressor binding, % at 4.78 µM | 320,000 compounds, 0.12% hits | Photoreceptor-specific nuclear receptor (Homo sapiens), Q9Y5X4;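 active = percent inhibition above the cutoff of mean plus 3 SD of all tested compounds, set per screening campaign, cut at about 20% in these data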;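 note: 0% = DMSO wells and 100% = biotin wells as full block of FRET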
Target sequence (Q9Y5X4 whole entry, looked up): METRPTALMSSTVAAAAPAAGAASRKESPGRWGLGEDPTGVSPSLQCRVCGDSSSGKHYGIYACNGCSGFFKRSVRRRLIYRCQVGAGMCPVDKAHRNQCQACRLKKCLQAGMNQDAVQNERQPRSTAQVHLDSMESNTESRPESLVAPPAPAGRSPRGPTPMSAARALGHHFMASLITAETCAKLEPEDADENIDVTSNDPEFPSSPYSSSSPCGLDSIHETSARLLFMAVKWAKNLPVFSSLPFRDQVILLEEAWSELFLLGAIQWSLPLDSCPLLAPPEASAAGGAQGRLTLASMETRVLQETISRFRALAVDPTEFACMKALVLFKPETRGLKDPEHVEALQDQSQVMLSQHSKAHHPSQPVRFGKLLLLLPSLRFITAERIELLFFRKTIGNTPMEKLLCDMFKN
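Material: NR2E3–RetCOR corepressor complex / Amount: 1.35 nM GST-NR2E3 / Medium: Tris pH 7.5 / Compound: single nominal compound dose of 4.8 µM / Incubation: 5 h at 4 °C / Technique: TR-FRET, Eu(K)-anti-GST donor, streptavidin-D2 acceptor, ex 340, em 617/671 nm / Read-out basis: percent loss of FRET ratio relative to control wells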
NadD block – inhibitors of S. aureus NadD, primary screen, biochemical, colorimetric, uHTS. 360,000 compounds, 0.78% hits. purified NadD enzyme, colorimetric absorbance read-out. AID 602399, 2012. inhibition, % at 20 µM; in the data active = inhibition above about 26%
NR2E3 ag-2 – NR2E3 agonists in two-hybrid cells, primary screen, cell-based, luminescence, CHO-S, Gal4-NCOR/VP16-NR2E3 | luciferase | 360,000 compounds, 0.35% hits | inhibition of corepressor binding, % at 3.98 µM | Photoreceptor-specific nuclear receptor (Homo sapiens), Q9Y5X4 | AID 602229, 2012;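 active = inhibition above the mean of all tested compounds plus 3 SD, cut at about 70% in these data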;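 note: 0% = DMSO with NR2E3 transfected cells and 100% = cells lacking NR2E3 construct; higher means lower luciferase signal from less NR2E3 corepressor binding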
GalR3 antagonist – GalR3 antagonists in HEK293 cells, primary screen, cell-based, fluorescence readout. Galanin receptor type 3 (Homo sapiens), O60755. HEK293 GalR3-CNG cAMP membrane potential fluorescence; galR3 body fused to GalR1 C-terminus. inhibition, % at 3 µM. 360,000 compounds, 0.44% hits;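 active = inhibition above the screen-wide average plus 3 SD, cut at about 13% in these data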;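 note: forskolin and galanin both at EC90 stimulate the cells; cAMP rise reported by CNG channel membrane potential dye signal; 0% = forskolin plus galanin with DMSO and 100% = forskolin alone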
MsrA inhibitor – bovine MsrA enzyme inhibitors, primary screen, biochemical, absorbance, HTS | Methionine sulfoxide reductase A (Bos taurus) | purified bovine MsrA, absorbance read-out | inhibition, % at 15.5 µM | 360,000 compounds, 0.75% hits | AID 651718, 2012;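 note: 0% = vehicle wells with enzyme and 100% = reference inhibitor wells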
MsrA conf – bovine MsrA inhibitors, retest, confirmation, biochemical, absorbance, HTS | inhibition, % at 15.5 µM | shares compounds with MsrA inhibitor | 2,300 compounds, 41% hits | purified bovine MsrA, absorbance read-out | AID 651822, 2012;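 note: coupled to thioredoxin reductase with NADPH and selenocystamine and DMSO as substrate; 0% = vehicle only and 100% = full effect of reference inhibitor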
An asterisk follows results filed as active; x = no result given. Cut-off read from the data, not from the text of the source, unless noted: active = inhibition above about 4.5%; inactive = the rest.

SMILES	MsrA act	NR2E3 ag-1	NadD block	NR2E3 ag-2	GalR3 antagonist	MsrA inhibitor	MsrA conf
O=C1NC(=S)N/C1=C/c1cc([N+](=O)[O-])ccc1N1CCOCC1	-4	0	-2	-16	-5	5.0*	3
O=C(NCc1ccncc1)c1ccc(Oc2ccccc2)cc1	-2	5	9	-8	-11	-1	x
COc1ccc(-c2cc(C(=O)N3CCCC3)c3ccccc3n2)cc1OC	4	1	-5	27	-3	3	x
CCOC(=O)Oc1c(OC)cc(C(=O)O[C@@H]2C[C@@H]3CN4CCc5c([nH]c6cc(OC)ccc56)[C@H]4C[C@@H]3[C@H](C(=O)OC)[C@H]2OC)cc1OC	-5	0	10	-9	0	-1	x
O=C(Nc1nc(-c2ccccn2)cs1)c1ccc(F)c(S(=O)(=O)N2CCOCC2)c1	-2	0	21	10	-4	1	x
Cc1ccn2c(C(=O)N/N=C\c3ccc4c(c3)OCO4)c(C)nc2c1	-10	0	0	5	0	7.3*	5.5*
CC[n+]1c(/C=C/N(C)c2ccccc2)oc2ccc(F)cc21	-7	1	0	6	-9	3	x
Cc1cc(O)c2c(-c3ccccc3)cc(=O)oc2c1	4	3	-5	7	-4	8.5*	2
Cc1c(Cc2ccccc2)sc(/N=C/c2ccc3ccccc3c2)c1C(N)=O	-2	-1	11	-94	x	x	x
CC[n+]1ccc(/C=C2\Sc3ccccc3N2CCCS(=O)(=O)[O-])c2ccccc21	-2	2	15	-44	-7	0	x
Cc1ccc(/C=N\Nc2cn[nH]c(=O)c2Cl)cc1	-6	-5	2	-51	-10	7.8*	6.6*
COc1ccc(C(=O)N/C(=C\c2cn(C)c3ccccc23)C(=O)NCCCN2CCOCC2)cc1	-7	-3	-10	-24	-1	5.3*	3
Cc1ccc(C(=O)CSc2nc(-c3ccccc3)cc(=O)[nH]2)cc1	-3	-2	0	-15	-1	0	x
O=C(N/N=C/c1cnc(N2CCOCC2)s1)c1ccccc1	-7	6	-19	-40	-7	5.2*	5.1*
COc1ccccc1NS(=O)(=O)c1ccc(N/N=C/c2ccccc2OCC(=O)O)c([N+](=O)[O-])c1	-4	0	19	-12	-5	5.4*	3
COc1ccc(/C=C(\CC(=O)O)c2nc3ccccc3o2)cc1	-5	2	0	-41	-2	5.9*	4
CCCCCC(=O)Nc1cccc2ccccc12	1	1	-6	-6	-5	0	x
O=C(NCCN1CCOCC1)c1ccc(=O)oc1	-6	8	-3	-5	-4	5.4*	4
O=C(N/N=C/C=C\c1ccco1)c1ccccn1	-5	-5	5	-16	-6	2	x
COc1ccc(/C=N/N(C)c2cc(=O)n(C)c(=O)[nH]2)cc1OC	-4	0	-2	-37	-1	11*	7.0*
CCCCOC(=O)C1CN(c2ccccc2)N=C1C(=O)OCC (stereo not given)	0	-2	-2	-4	-9	53*	2
CCC(=O)/C=C1\Sc2ccc(OC)cc2N1CCO	-1	-1	2	-15	3	4	x
Nc1ccc(-c2cnc(-c3ccc(N)cc3)nc2)cc1	-6	-1	-1	-142	-3	8.6*	7.6*
COc1ccc(/C=C(/C#N)C(=O)Nc2ccccc2C)cc1C(=O)O	-2	1	-7	9	-4	5.6*	4
O=c1[nH]c(CN2CCN(Cc3ccccc3)CC2)nc2scc(-c3ccccc3)c12	-9	3	4	5	-2	0	x
SMILES	MsrA act	NR2E3 ag-1	NadD block	NR2E3 ag-2	GalR3 antagonist	MsrA inhibitor	MsrA conf
COn1c2c(c3c4no[n+]([O-])c4ccc31)CCCC2	-4	5	4	-6	-2	-1	x
CCCC(=O)Nc1sc(C)c(-c2ccc(OC)cc2)c1C#N	-1	0	8	-18	4	0	x
O=C(CSc1nnc(NC(=O)C2CC2)s1)NCc1cccs1	-3	3	0	-21	-6	1	x
CCOc1ccc(CCNC(=O)COC(=O)Cc2c[nH]c3ccccc23)cc1OCC	0	3	-3	-5	6	-1	x
CCC(C(=O)NCc1ccco1)n1nc(C)c2c(C)n(-c3ccc(C)cc3)nc2c1=O (stereo not given)	0	0	-2	-12	0	1	x
CSc1ccc(/C=N/NC(=O)c2cccc(O)c2)cc1	-3	2	-6	-119	-5	4.8*	5.6*
COc1ccc(NC(=O)C2=CC(c3ccc(OC)cc3)=NS(=O)(=O)N2C)cc1	-2	3	-6	-16	x	5.4*	2
Cc1nc2sc(C(=O)O)c(N)c2c2c1COC(C)(C)C2	-3	-1	6	-40	-2	2	x
COc1cc(C(=O)N/C(=C\c2cn(C)c3ccccc23)C(=O)NCCN2CCOCC2)cc(OC)c1OC	-6	-3	0	3	-1	5.3*	4
COc1ccc(N2CCN(C(=O)c3ccc(F)cc3)CC2)c([N+](=O)[O-])c1	-3	3	-12	-14	-3	-2	x
COC(=O)Nc1ccc2ccc3c(NC(=O)OC)ccc4ccc1c2c43	-5	x	-6	-24	-6	1	x
O/N=C(\c1ccccn1)C1CC1c1ccccc1 (stereo not given)	0	-2	0	-2	0	2	x
N/C(=N\N=C\c1ccc2c(c1)OCO2)c1nonc1N	-7	2	6	-137	-2	7.3*	4
CC(C)CNC(=O)CN(C1CCCCC1)S(C)(=O)=O	-1	-1	0	-5	-1	1	x
COc1ccc(CNC(=O)C2Cc3c(-c4ccc5c(c4)OCO5)ccnc3O2)cc1OC (stereo not given)	-1	x	6	-28	-10	0	x
COc1ccc(OC)c(/C=N/Nc2nncn2/N=C/c2cc(OC)ccc2OC)c1	3	-1	13	-16	2	4	x
COc1cccc(N=c2oc3ccccc3cc2-c2nc3ccccc3[nH]2)c1	-3	-1	-4	-130	-4	5.2*	1
CCC(NC(=O)Cc1c(C)c2cc3c(cc2oc1=O)OC(C)(C)CC3)C(=O)O (stereo not given)	0	0	-5	-50	-11	5.2*	3
Cc1ccc(S(=O)(=O)/N=C2\C=C(Nc3cccc(C(=O)O)c3)C(=O)c3ccccc32)c(C)c1	-3	-4	7	39	-6	25*	30*
Cc1cc[n+](CC(=O)Nc2cccc(C)c2)cc1	-9	4	-3	-19	-3	0	x
CCN(CC)c1ccc(/C=N/NC(=O)CNC(=O)/C=C/c2ccco2)cc1	-12	0	-1	28	-1	6.3*	8.0*
Cn1c(NC(=O)/C=C\c2ccccc2)cc(=O)n(C)c1=O	-4	-2	-4	-99	-4	5.3*	4

Screening data: PubChem BioAssay, several laboratories
